Measured values pooled from the literature.
Protocols differ between the studies behind these lines.
Target: Serine/threonine-protein kinase ULK3 (ULK3, Homo sapiens, UniProt Q6PHR2)
One construct used (Q6PHR2 1-472): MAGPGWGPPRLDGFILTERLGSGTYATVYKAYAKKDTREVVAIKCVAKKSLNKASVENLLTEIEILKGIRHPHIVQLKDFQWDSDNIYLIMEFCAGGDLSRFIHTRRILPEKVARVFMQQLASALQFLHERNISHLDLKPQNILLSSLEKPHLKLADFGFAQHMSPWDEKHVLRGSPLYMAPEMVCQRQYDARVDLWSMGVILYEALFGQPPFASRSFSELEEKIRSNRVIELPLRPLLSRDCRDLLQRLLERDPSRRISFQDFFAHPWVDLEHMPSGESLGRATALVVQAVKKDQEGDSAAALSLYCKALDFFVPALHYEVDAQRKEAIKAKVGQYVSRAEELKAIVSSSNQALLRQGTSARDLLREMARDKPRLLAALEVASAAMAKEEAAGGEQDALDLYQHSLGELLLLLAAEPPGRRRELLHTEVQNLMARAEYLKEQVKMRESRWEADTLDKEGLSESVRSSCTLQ

With F[C@@H]1CCN(c2nccc(-c3cnn4ncccc34)n2)C1 the remaining binding was 100% (binding; 1 µM).
For COc1ncc2cc3ccccc3nc2c1C#N, the remaining binding was 91% (cell-free assay; competition with immobilised ligand; 5 µM).
The remaining binding of Cc1cnc(Nc2ccc(C(=O)N3CCC(N4CCCC4)CC3)cc2)nc1-c1cc2ccccc2s1 is reported as 0.3% (binding; competition with immobilised ligand; 1 µM).
CN(C)c1nccc(-c2cnn3ncccc23)n1 gave a remaining binding of 77% (binding; 1 µM).
The remaining binding of COc1cnc(Nc2cccc(S(N)(=O)=O)c2)nc1N1CCN(c2ccccc2)CC1 is reported as 79% (binding; competition with immobilised ligand; 1 µM).
CC(=O)Nc1c(C(C)=O)c(=O)n(C)c2nc(-c3ccc(Cl)cc3Cl)c(-c3ccc(Cl)cc3)cc12 has a remaining binding of 75% (cell-free assay; competition with immobilised ligand; 1 µM).
With FC(F)(F)Oc1cccc(-c2cnc3ccc(-c4ccncc4)nn23)c1 the remaining binding was 45% (binding; competition with immobilised ligand; 5 µM).
With O=C(Nc1cccnn1)N1CC(C/C=C/c2cncc(Oc3ccc(C(F)(F)F)cn3)n2)C1 the remaining binding was 82% (cell-free assay; competition with immobilised ligand; 1 µM).
The remaining binding of N[C@@H]1CCN(c2nccc(-c3cnn4ncccc34)n2)C1 is reported as 100% (binding; 1 µM).
O=C(NCC1CCOCC1)c1n[nH]cc1NC(=O)c1c(F)cccc1F has a remaining binding of 85% (binding; competition with immobilised ligand; 1 µM).
Cn1nc(C(=O)NCc2ccc(C(=O)O)cc2)cc1-c1ccc2[nH]ccc2c1 gave a remaining binding of 99% (cell-free assay; competition with immobilised ligand; 0.1 µM).
The remaining binding of O=C(NCCCN1CCOCC1)c1ccc(Nc2ncc(Cl)c(-c3ccc(Cl)s3)n2)cc1 is reported as 6.5% (binding; competition with immobilised ligand; 1 µM).
With C[C@@H]1CCN(c2nccc(-c3cnn4ncccc34)n2)C1 the remaining binding was 80% (binding; 1 µM).
O=C(c1ccc(Nc2ncc(Cl)c(-c3cc4ccccc4s3)n2)cc1)N1CCC(N2CCCC2)CC1 gave a remaining binding of 0.2% (binding; competition with immobilised ligand; 1 µM).
The remaining binding of Cn1cc(Cl)c2c(Oc3c(F)cc(Nc4cc(Cl)nc(N)n4)cc3F)ccnc21 is reported as 85% (cell-free assay; competition with immobilised ligand; 0.1 µM).
The remaining binding of c1cnn2ncc(-c3ccnc(N4CCC45COC5)n3)c2c1 is reported as 64% (binding; 1 µM).
C[C@H](c1ccc(F)cc1)N(Cc1cccc(C(=O)O)c1)C(=O)c1cnc2ccccc2c1 gave a remaining binding of 82% (cell-free assay; competition with immobilised ligand; 1 µM).
For COc1cnc(Nc2cccc(S(N)(=O)=O)c2)nc1N1CCN(c2ccccc2)C(=O)C1, the remaining binding was 45% (binding; competition with immobilised ligand; 1 µM).
O=C(Nc1ccc(Oc2ccc(F)cc2)cc1)N1CCc2ncccc2[C@H]1c1ccc(F)cc1 has a remaining binding of 99% (cell-free assay; competition with immobilised ligand; 1 µM).
For CCN1CCN(Cc2ccc(C(=O)Nc3ccc(C)c(Oc4ccc5c(c4)CC(=O)N5)c3)cc2C(F)(F)F)CC1, the remaining binding was 100% (binding; competition with immobilised ligand; 1 µM).
